Assay results from ChEMBL document CHEMBL3868633, “Linker dependent intercalation of bisbenzimidazole-aminosugars in an RNA duplex; selectivity in RNA vs. DNA binding” (Bioorg Med Chem Lett, 2016).
Calls of active or inactive are those of the source. The rule behind the calls is not given here.

What was measured:
[1] = Binding affinity to poly(rA).(rU) RNA duplex (unknown origin) assessed as thermal stability by measuring change in melting temperature at 5 uM by UV-Vis spectrophotometry
Summary of the method: (§1)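 UV thermal denaturation of poly(rA)•(rU) duplex at 15 µM/bp, with and without ligand, in 10 mM sodium cacodylate, 0.5 mM EDTA, 100 mM NaCl, pH 7.0. ΔTm is the shift from the melting temperature of free RNA.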

[2] = Binding affinity to poly(rA).(rU) RNA duplex (unknown origin) assessed as change in CD band intensity at 266 nanometer measured after 5 mins by circular dichroism titration method
Summary of the method: (§2)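 Circular dichroism titration of poly(rA)•(rU) at 40 µM/bp in 10 mM sodium cacodylate, 0.5 mM EDTA, 100 mM NaCl, pH 7.0, at 25 °C. Concentrated ligand is added serially, with five minutes of equilibration after each addition. Each spectrum is the average of two scans. Binding site size (rbd, RNA base pairs per drug) is taken from the change in nucleic acid CD intensity.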

[3] = Binding affinity to poly(rA).(rU) RNA duplex (unknown origin) assessed as decrease in CD band intensity at 263 nanometer measured after 5 mins by circular dichroism titration method
Summary of the method: (§3)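 Poly(rA)•(rU) at 40 µM/bp in 10 mM sodium cacodylate, 0.5 mM EDTA, 100 mM NaCl, pH 7.0, 25 °C. Concentrated ligand added serially, with 5 min equilibration before each CD scan. Each measurement averages two scans. Changes in nucleic acid CD intensity are plotted against rbd (RNA base pairs per drug) to derive binding site size.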

[4] = Binding affinity to poly(rA).(rU) RNA duplex (unknown origin) assessed as hypochromicity at 3 uM by UV-vis absorption method
[5] = Binding affinity to poly(rA).(rU) RNA duplex (unknown origin) assessed as appearance of induced CD band at 320 to 380 nanometer measured after 5 mins by circular dichroism titration method; summary of the method: as §3
[6] = Inhibition of ethidium bromide binding to r(CGCAAAUUUGCG)2 RNA (unknown origin) at 1:1 ratio of ligand:RNA measured after 5 mins by fluorescent intercalator displacement assay relative to control
Summary of the method: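 Buffer is 10 mM sodium cacodylate, 0.5 mM EDTA, 100 mM NaCl, pH 7.0, at 23 °C. Read-out is the percent change in fluorescence emission on ligand addition.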

[7] = Binding affinity to poly(rA).(rU) RNA duplex (unknown origin) assessed as thermal stability by measuring change in melting temperature at 5 uM in presence of neomycin by UV-Vis spectrophotometry
[8] = Binding affinity to poly(rA).(rU) RNA duplex (unknown origin) assessed as red shift at 3 uM by UV-vis absorption method
[9] = Binding affinity to poly(rA).(rU) RNA duplex (unknown origin) assessed as appearance of negative induced LD signal at 348 nanometer at 100 uM after 5 mins by microvolume couette flow linear dichroism method
Summary of the method: (§4)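 Linear dichroism spectra of poly(rA)•(rU) (1 mM/bp) alone and mixed with ligand at rbd 10. Run in 10 mM sodium cacodylate, 0.5 mM EDTA, 100 mM NaCl, pH 7.0, at room temperature.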

[10] = Binding affinity to d(CGCAAATTTGCG)2 DNA (unknown origin) assessed as thermal stability by measuring change in melting temperature by UV-Vis spectrophotometry
[11] = Binding affinity to r(CGCAAAUUUGCG)2 RNA duplex (unknown origin) assessed as thermal stability by measuring change in melting temperature at 5 uM by UV-Vis spectrophotometry
[12] = Inhibition of ethidium bromide binding to r(CGCAAAUUUGCG)2 RNA (unknown origin) after 5 mins by fluorescent intercalator displacement assay
[13] = Binding affinity to poly(rA).(rU) RNA duplex (unknown origin) assessed as change in LD signal at 260 nanometer at 100 uM after 5 mins by microvolume couette flow linear dichroism method; summary of the method: as §4
[14] = Binding affinity to poly(rA).(rU) RNA duplex (unknown origin) measured after 5 mins by circular dichroism titration method; summary of the method: as §2
[15] = Binding affinity to poly(rA).(rU) RNA duplex (unknown origin) assessed as thermal stability by measuring change in melting temperature at 5 uM in presence of Hoechst 33258 by UV-Vis spectrophotometry; summary of the method: as §1
[16] = Binding affinity to poly(rA).(rU) RNA duplex (unknown origin) assessed as appearance of negative induced CD at 347 nanometer measured after 5 mins by circular dichroism titration method; summary of the method: as §2
[17] = Binding affinity to poly(rA).(rU) RNA duplex (unknown origin) assessed as isosbestic point at 362 nanometer at 3 uM by UV-vis absorption method
[18] = Binding affinity to poly(rA).(rU) RNA duplex (unknown origin) assessed as appearance of unidirectional induced CD at 347 nanometer measured after 5 mins by circular dichroism titration method; summary of the method: as §2

Row | ΔTm [1] | inhibition [6] | Activity [9] | ΔTm [10] | Compound | further results
1 | 0.3 °C |  |  |  | C#CCOCCCCCCCCCCOc1ccc(-c2nc3ccc(-c4nc5ccc(N6CCN(C)CC6)cc5[nH]4)cc3[nH]2)cc1 | 
2 | 15 °C | 20.7 to 36.2% | Active | 24.6 °C | CN1CCN(c2ccc3nc(-c4ccc5nc(-c6ccc(OCCCCOCc7cn(C[C@H]8O[C@@H](O[C@@H]9[C@@H](O)[C@H](N)C[C@H](N)[C@H]9O[C@H]9O[C@H](CN)[C@@H](O)[C@H](O)[C@H]9N)[C@H](O)[C@@H]8O[C@H]8OC(CN)[C@@H](O)[C@H](O)[C@H]8N)nn7)cc6)[nH]c5c4)[nH]c3c2)CC1 (stereo not given in full) | 
3 | -0.4 °C |  |  |  | C#CCCCCCCCCCOc1ccc(-c2nc3ccc(-c4nc5ccc(N6CCN(C)CC6)cc5[nH]4)cc3[nH]2)cc1 | 
4 |  | 20.7 to 36.2% | Active | 13.2 °C | CN1CCN(c2ccc3nc(-c4ccc5nc(-c6ccc(OCCCCCCCCc7cn(C[C@H]8O[C@@H](O[C@@H]9[C@@H](O)[C@H](N)C[C@H](N)[C@H]9O[C@H]9O[C@H](CN)[C@@H](O)[C@H](O)[C@H]9N)[C@H](O)[C@@H]8O[C@H]8OC(CN)[C@@H](O)[C@H](O)[C@H]8N)nn7)cc6)[nH]c5c4)[nH]c3c2)CC1 (stereo not given in full) | ΔTm [11]: 16.2 °C
5 | 0.7 °C |  |  |  | C#CCOCCCCCCCCOc1ccc(-c2nc3ccc(-c4nc5ccc(N6CCN(C)CC6)cc5[nH]4)cc3[nH]2)cc1 | 
6 | 0.2 °C |  |  |  | C#CCOCCOCCOCCOCCOCCOCCOc1ccc(-c2nc3ccc(-c4nc5ccc(N6CCN(C)CC6)cc5[nH]4)cc3[nH]2)cc1 | 
7 | -1.2 °C |  |  |  | C#CCCCCOc1ccc(-c2nc3ccc(-c4nc5ccc(N6CCN(C)CC6)cc5[nH]4)cc3[nH]2)cc1 | 
8 |  | 20.7 to 36.2% | Active | 23.8 °C | CN1CCN(c2ccc3nc(-c4ccc5nc(-c6ccc(OCc7cn(C[C@H]8O[C@@H](O[C@@H]9[C@@H](O)[C@H](N)C[C@H](N)[C@H]9O[C@H]9O[C@H](CN)[C@@H](O)[C@H](O)[C@H]9N)[C@H](O)[C@@H]8O[C@H]8OC(CN)[C@@H](O)[C@H](O)[C@H]8N)nn7)cc6)[nH]c5c4)[nH]c3c2)CC1 (stereo not given in full) | ΔTm [11]: 9.1 °C
9 | 21.9 °C | 20.7 to 36.2% | Active | 21.7 °C | CN1CCN(c2ccc3nc(-c4ccc5nc(-c6ccc(OCCCCCCCCOCc7cn(C[C@H]8O[C@@H](O[C@@H]9[C@@H](O)[C@H](N)C[C@H](N)[C@H]9O[C@H]9O[C@H](CN)[C@@H](O)[C@H](O)[C@H]9N)[C@H](O)[C@@H]8O[C@H]8OC(CN)[C@@H](O)[C@H](O)[C@H]8N)nn7)cc6)[nH]c5c4)[nH]c3c2)CC1 (stereo not given in full) | 
10 | -0.2 °C |  |  |  | C#CCOCCCCCCCCCCCCOc1ccc(-c2nc3ccc(-c4nc5ccc(N6CCN(C)CC6)cc5[nH]4)cc3[nH]2)cc1 | 
11 | 0.3 °C |  |  |  | C#CCOCCCCCCOc1ccc(-c2nc3ccc(-c4nc5ccc(N6CCN(C)CC6)cc5[nH]4)cc3[nH]2)cc1 | 
12 |  | 20.7 to 36.2% | Active | 16.4 °C | CN1CCN(c2ccc3nc(-c4ccc5nc(-c6ccc(OCCOCCOCCOCCOCCOCCOCc7cn(C[C@H]8O[C@@H](O[C@@H]9[C@@H](O)[C@H](N)C[C@H](N)[C@H]9O[C@H]9O[C@H](CN)[C@@H](O)[C@H](O)[C@H]9N)[C@H](O)[C@@H]8O[C@H]8OC(CN)[C@@H](O)[C@H](O)[C@H]8N)nn7)cc6)[nH]c5c4)[nH]c3c2)CC1 (stereo not given in full) | ΔTm [11]: 7.2 °C
13 | 0.3 °C |  |  |  | C#CCOCCCCOc1ccc(-c2nc3ccc(-c4nc5ccc(N6CCN(C)CC6)cc5[nH]4)cc3[nH]2)cc1 | 
14 | 0 °C |  |  |  | C#CCOc1ccc(-c2nc3ccc(-c4nc5ccc(N6CCN(C)CC6)cc5[nH]4)cc3[nH]2)cc1 | 
15 |  | 20.7 to 36.2% | Active | 22.8 °C | CN1CCN(c2ccc3nc(-c4ccc5nc(-c6ccc(OCCCCc7cn(C[C@H]8O[C@@H](O[C@@H]9[C@@H](O)[C@H](N)C[C@H](N)[C@H]9O[C@H]9O[C@H](CN)[C@@H](O)[C@H](O)[C@H]9N)[C@H](O)[C@@H]8O[C@H]8OC(CN)[C@@H](O)[C@H](O)[C@H]8N)nn7)cc6)[nH]c5c4)[nH]c3c2)CC1 (stereo not given in full) | Ka [12]: 8.8 ×10⁶ /M; Activity [13]: Active; ΔTm [11]: 15.1 °C
16 |  | 20.7 to 36.2% | Active | 18.2 °C | CN1CCN(c2ccc3nc(-c4ccc5nc(-c6ccc(OCCCCCCCCCCCCOCc7cn(C[C@H]8O[C@@H](O[C@@H]9[C@@H](O)[C@H](N)C[C@H](N)[C@H]9O[C@H]9O[C@H](CN)[C@@H](O)[C@H](O)[C@H]9N)[C@H](O)[C@@H]8O[C@H]8OC(CN)[C@@H](O)[C@H](O)[C@H]8N)nn7)cc6)[nH]c5c4)[nH]c3c2)CC1 (stereo not given in full) | 
17 | 20.3 °C | 20.7 to 36.2% | Active | 19 °C | CN1CCN(c2ccc3nc(-c4ccc5nc(-c6ccc(OCCCCCCCCCCOCc7cn(C[C@H]8O[C@@H](O[C@@H]9[C@@H](O)[C@H](N)C[C@H](N)[C@H]9O[C@H]9O[C@H](CN)[C@@H](O)[C@H](O)[C@H]9N)[C@H](O)[C@@H]8O[C@H]8OC(CN)[C@@H](O)[C@H](O)[C@H]8N)nn7)cc6)[nH]c5c4)[nH]c3c2)CC1 (stereo not given in full) | 
18 | 10.8 °C | 20.4% |  |  | NC[C@@H]1O[C@H](O[C@H]2[C@@H](O)[C@H](O[C@@H]3[C@@H](O)[C@H](N)C[C@H](N)[C@H]3O[C@H]3O[C@H](CN)[C@@H](O)[C@H](O)[C@H]3N)O[C@@H]2CO)[C@H](N)[C@@H](O)[C@@H]1O | Activity [2]: Active; Activity [14]: Active; ΔTm [15]: 10.5 °C
19 | 15.8 to 19 °C | 20.7 to 36.2% | Active | 22.2 °C | CN1CCN(c2ccc3nc(-c4ccc5nc(-c6ccc(OCCCCCCOCc7cn(C[C@H]8O[C@@H](O[C@@H]9[C@@H](O)[C@H](N)C[C@H](N)[C@H]9O[C@H]9O[C@H](CN)[C@@H](O)[C@H](O)[C@H]9N)[C@H](O)[C@@H]8O[C@H]8OC(CN)[C@@H](O)[C@H](O)[C@H]8N)nn7)cc6)[nH]c5c4)[nH]c3c2)CC1 (stereo not given in full) | Activity [2]: Active; Activity [16]: Active; Activity [4]: 34.1%; Activity [17]: Active; Activity [18]: Active; Activity [8]: 10 nm

Row | Compound | ΔTm [1] | inhibition [6] | Activity [9] | ΔTm [10] | further results
20 | CN1CCN(c2ccc3[nH]c(-c4ccc5[nH]c(-c6ccc(O)cc6)nc5c4)nc3c2)CC1 | 0.4 °C | 8.2% |  |  | Activity [2]: Active; Activity [3]: Active; Activity [4]: 32.2%; Activity [5]: Active; ΔTm [7]: 10.5 °C; Activity [8]: 1 nm
